From ChEMBL document CHEMBL4396895, “Identification and Optimization of Novel Cathepsin C Inhibitors Derived from EGFR Inhibitors” (J Med Chem, 2019)
Calls of active or inactive are those of the source. No cut-off for these calls is given here.

Experiments:
Mus musculus [1] = assay: In vivo inhibition of CatC in po dosed C57BL/6 mouse blood assessed as reduction in CatG activation administered twice daily for 6 days using N-succinyl-Ala-Ala-Pro-Phe-pNA as substrate measured up to 90 mins by fluorescence assay; format: functional, organism-based
Summary of the method: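 C57BL/6 mice (20−25 g; n = 10 per group) received oral doses twice daily at 6.7, 20 or 60 mg/kg for 6 days. The vehicle group got 0.5% Methocel and 0.1% Tween-80 in 100 mM citrate buffer, pH 3. Blood was drawn by eye puncture 14 h after the last dose. Bone marrow was flushed from femurs and tibias with ice-cold RPMI 1640. Cells were lysed in 50 mM Tris pH 7.4, 750 mM NaCl, 1% Triton X-100, sonicated on ice and stored at −80 °C. Lysates were diluted by protein content, with blood diluted 5-fold more than marrow. Kinetics were followed for up to 90 min. Results are % of the vehicle mean.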

[2] = Intrinsic clearance in mouse liver microsomes assessed per mg protein measured after 60 mins in presence of NADPH by LC-MS/MS analysis; format: ADME, Microsome; conditions: read-out: CLH
Mus musculus [3] = assay: Protection against C57BL/6 mouse model of caerulein-induced acute pancreatitis at 20 mg/kg, po pretreated twice daily for 6 days followed by caerulein-challenge at 1 hr interval for 8 hrs and measured 1 hr post-last caerulein-challenge by H and E staining-based histological analysis
[4] = Intrinsic clearance in rat liver microsomes assessed per mg protein measured after 60 mins in presence of NADPH by LC-MS/MS analysis; format: ADME, Microsome; conditions: read-out: CLH
[5] = Cmax in C57BL/6 mouse at 10 mg/kg, po by LC-MS/MS analysis; format: ADME, organism-based; design: dose 10 mg/kg, route oral; conditions: in vivo
Summary of the method: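 Male C57BL/6 mice (n = 3) were dosed with a single IV dose of 2 mg/kg or an IP or PO dose of 10 mg/kg. Vehicle: 0.5% Methocel and 0.1% Tween-80 in citrate buffer, pH 3. Blood was drawn by eye puncture at several time points and analysed by LC-MS/MS. Parameters came from noncompartmental analysis of individual animals and are reported as means.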

microsomal CLint [2]: 10.8 µL/min/mg
microsomal CLint [4]: 6.3 µL/min/mg
Cmax [5]: 184 ng/mL
SMILES: C=CC(=O)Nc1cc(Oc2nc(Nc3ccc(N4CCN(C)CC4)cc3OC)ccc2N2CCCCC2)ccc1C
inhibition (Mus musculus [1]): Dose-dependent effect
Activity (Mus musculus [3]): Active
